As usually defined, the half-life is the time needed for the level to fall by half in the phase considered. As usually defined, the EC50 is the concentration that produces a half-maximal response. A lower EC50 goes with higher potency in that assay.

In data set [1] the target is Voltage-gated potassium channel, KQT; KCNQ2(Kv7.2)/KCNQ3(Kv7.3) (Homo sapiens) (UniProt O43526+O43525). Put plainly: Agonist activity at human Kv7.2/Kv7.3 expressed in HEK293 cells assessed as drug concentration that doubles the conductance at voltage leading to 15% channel activation at holding potential of at -80 mV by whole cell patch clamp electrophysiology assay. The class given is cell-based. A digest of the protocol:
(§1)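 High-throughput automated electrophysiology on an IonWorks Barracuda platform using HEK293 cells expressing the human channel. Ten-point concentration–response curves were run. EC2x is the agonist concentration that doubles conductance at the voltage giving 15% channel activation. Values come from 2–5 individual assay determinations and are given as mean ± SD. The reference agonist was run in 6–431 repeats.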

The target of data set [2] is Voltage-gated potassium channel KCNQ3/KCNQ5 (Homo sapiens) (UniProt O43525+Q9NR82). As to the kind of experiment: Agonist activity at human Kv7.3/Kv7.5 expressed in HEK293 cells assessed as drug concentration that doubles the conductance at voltage leading to 15% channel activation at holding potential of at -80 mV by whole cell patch clamp electrophysiology assay. It is filed as cell-based. A digest of the protocol:
as §1
On the technique in general: Patch clamp records ionic current or voltage across a cell membrane.

For data set [3], the target named is T1, Potassium voltage-gated channel subfamily KQT member 4 (Homo sapiens) (UniProt P56696).
T1 sequence (whole entry): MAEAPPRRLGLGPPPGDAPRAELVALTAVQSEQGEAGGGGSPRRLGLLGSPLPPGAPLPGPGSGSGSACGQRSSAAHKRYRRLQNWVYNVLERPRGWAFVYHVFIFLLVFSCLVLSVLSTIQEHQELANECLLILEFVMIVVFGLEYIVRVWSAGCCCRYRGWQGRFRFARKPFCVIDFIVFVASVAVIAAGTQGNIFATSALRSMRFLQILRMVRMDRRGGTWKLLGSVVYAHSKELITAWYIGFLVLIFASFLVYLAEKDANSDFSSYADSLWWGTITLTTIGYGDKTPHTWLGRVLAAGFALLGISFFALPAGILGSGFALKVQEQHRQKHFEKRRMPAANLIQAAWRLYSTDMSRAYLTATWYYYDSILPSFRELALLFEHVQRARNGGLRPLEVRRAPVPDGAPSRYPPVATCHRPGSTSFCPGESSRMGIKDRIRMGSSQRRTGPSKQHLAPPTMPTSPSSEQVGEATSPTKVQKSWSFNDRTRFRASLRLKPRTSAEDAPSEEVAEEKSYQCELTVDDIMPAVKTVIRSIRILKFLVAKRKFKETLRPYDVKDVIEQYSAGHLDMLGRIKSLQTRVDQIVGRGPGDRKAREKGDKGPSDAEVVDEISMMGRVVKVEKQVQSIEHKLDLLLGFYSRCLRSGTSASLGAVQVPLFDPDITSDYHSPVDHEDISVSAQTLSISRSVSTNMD
Put plainly: Agonist activity at human Kv7.4 expressed in HEK293 cells assessed as drug concentration that doubles the conductance at voltage leading to 15% channel activation at holding potential of at -80 mV by whole cell patch clamp electrophysiology assay. The class given is cell-based. A digest of the protocol:
as §1

In data set [4] the target is KCNQ4/KCNQ5 (Homo sapiens) (UniProt Q9NR82+P56696). As to the kind of experiment: Agonist activity at human Kv7.4/Kv7.5 expressed in HEK293 cells assessed as drug concentration that doubles the conductance at voltage leading to 15% channel activation at holding potential of at -80 mV by whole cell patch clamp electrophysiology assay. The class given is cell-based. In outline:
as §1

For a further data set, the species on record is Homo sapiens. Put plainly: Selectivity index, ratio of EC2x for human Kv7.4/5 expressed in HEK293 cells to EC2x for EC2x for human Kv7.2/3 expressed in HEK293 cells. It is filed as cell-based. A digest of the protocol: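 Selectivity index calculated as EC2x(Kv7.4/Kv7.5) divided by EC2x(Kv7.2/Kv7.3). Both EC2x values came from IonWorks Barracuda automated electrophysiology in HEK293 cells, using 10-point concentration curves and the doubled-conductance definition at 15% activation voltage.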

Data set [5] can be described thus: Half life in human liver microsomes. It is filed as ADME, Microsome. A digest of the protocol:
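Stability was measured by incubation with pooled human liver microsomes. Half-life is reported in minutes.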

Data set [6] addresses Voltage-gated potassium channel, KQT; KCNQ2(Kv7.2)/KCNQ3(Kv7.3) (Homo sapiens, UniProt O43525+O43526). Put plainly: Agonist activity at human Kv7.2/Kv7.3 expressed in CHO cells at holding potential of at -85 mV by whole cell patch clamp electrophysiology assay. The class given is cell-based.

Structures are written as SMILES.

Chain of Voltage-gated potassium channel, KQT; KCNQ2(Kv7.2)/KCNQ3(Kv7.3) (O43526 whole entry): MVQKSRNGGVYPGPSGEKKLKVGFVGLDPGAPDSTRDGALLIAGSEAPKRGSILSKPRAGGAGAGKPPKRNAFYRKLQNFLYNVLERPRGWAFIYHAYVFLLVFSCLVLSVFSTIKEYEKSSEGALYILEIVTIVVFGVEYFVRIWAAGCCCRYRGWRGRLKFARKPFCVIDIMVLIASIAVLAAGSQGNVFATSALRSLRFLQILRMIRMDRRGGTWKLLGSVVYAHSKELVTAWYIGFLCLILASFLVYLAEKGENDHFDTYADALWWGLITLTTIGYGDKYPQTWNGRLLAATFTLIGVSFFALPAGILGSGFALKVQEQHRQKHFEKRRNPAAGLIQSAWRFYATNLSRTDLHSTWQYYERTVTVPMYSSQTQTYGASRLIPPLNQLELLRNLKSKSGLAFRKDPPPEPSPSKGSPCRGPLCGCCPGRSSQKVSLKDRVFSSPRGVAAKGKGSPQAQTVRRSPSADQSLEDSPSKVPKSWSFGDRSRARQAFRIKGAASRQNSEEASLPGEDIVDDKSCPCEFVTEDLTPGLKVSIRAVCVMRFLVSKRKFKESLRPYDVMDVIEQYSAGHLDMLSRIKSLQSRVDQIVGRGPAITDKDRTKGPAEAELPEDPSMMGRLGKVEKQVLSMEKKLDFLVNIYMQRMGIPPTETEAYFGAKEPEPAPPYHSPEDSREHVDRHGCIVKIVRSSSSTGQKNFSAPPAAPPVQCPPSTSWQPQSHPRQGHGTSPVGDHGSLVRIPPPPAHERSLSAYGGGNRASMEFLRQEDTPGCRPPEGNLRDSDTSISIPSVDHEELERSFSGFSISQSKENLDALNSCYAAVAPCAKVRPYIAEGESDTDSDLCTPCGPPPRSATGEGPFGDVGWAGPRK
Chain of Voltage-gated potassium channel, KQT; KCNQ2(Kv7.2)/KCNQ3(Kv7.3) (O43525 whole entry): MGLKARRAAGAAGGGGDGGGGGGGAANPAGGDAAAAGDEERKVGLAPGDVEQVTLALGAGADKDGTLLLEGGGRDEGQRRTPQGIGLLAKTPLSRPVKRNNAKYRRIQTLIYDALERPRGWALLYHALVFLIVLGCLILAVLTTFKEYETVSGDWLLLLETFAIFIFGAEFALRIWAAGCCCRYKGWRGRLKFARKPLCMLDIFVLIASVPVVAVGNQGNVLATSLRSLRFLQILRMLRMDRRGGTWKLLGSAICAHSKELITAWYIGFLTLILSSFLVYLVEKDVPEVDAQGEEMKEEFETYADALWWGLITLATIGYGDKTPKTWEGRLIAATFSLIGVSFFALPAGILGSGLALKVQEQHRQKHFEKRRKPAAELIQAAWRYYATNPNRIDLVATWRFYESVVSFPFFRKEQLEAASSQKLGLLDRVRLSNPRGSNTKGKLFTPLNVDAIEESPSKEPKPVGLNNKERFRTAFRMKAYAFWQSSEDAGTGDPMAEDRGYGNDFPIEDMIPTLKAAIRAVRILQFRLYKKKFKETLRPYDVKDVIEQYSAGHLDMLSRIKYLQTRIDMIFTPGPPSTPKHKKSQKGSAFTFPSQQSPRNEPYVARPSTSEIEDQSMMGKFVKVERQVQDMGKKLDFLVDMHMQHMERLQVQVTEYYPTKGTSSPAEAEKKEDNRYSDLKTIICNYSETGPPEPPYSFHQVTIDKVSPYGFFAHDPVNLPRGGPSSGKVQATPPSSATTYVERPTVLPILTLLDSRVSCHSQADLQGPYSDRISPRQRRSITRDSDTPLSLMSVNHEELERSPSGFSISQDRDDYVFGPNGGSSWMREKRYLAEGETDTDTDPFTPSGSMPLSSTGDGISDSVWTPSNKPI

Consider `Nc1c(NC(=O)OC2CC2)ccc(NCc2ncc(C(F)(F)F)cc2F)c1F`, for which the EC2 in data set [1] was 1.39 µM; in data set [2] it was over 10 µM; in data set [3], over 10 µM; in data set [4], over 10 µM. Besides, the Selectivity Index in the data set listed under Homo sapiens was over 7.
Take `CCOC(=O)Nc1ccc(NCc2ccc(C(F)(F)F)cc2F)c(F)c1N`: the EC2 was 0.18 µM in data set [1], 0.34 µM in data set [2], 0.11 µM in data set [3] and 0.3 µM in data set [4]. The Selectivity Index in the data set filed under Homo sapiens came to 1.7.
As for `CC(C)OC(=O)Nc1ccc(NCc2ccc(C(F)(F)F)cc2)c(F)c1N`, the EC2 in data set [1] amounted to 0.16 µM; in data set [2], 0.16 µM; in data set [3], 0.19 µM; in data set [4], 4.98 µM. For the same compound, the Selectivity Index in the data set filed under Homo sapiens is 31. The half-life in data set [5] worked out at 7.52 h.
Consider `CCOC(=O)Nc1ccc(NCc2ccc(C(F)(F)F)nc2)c(F)c1N`, for which the EC2 in data set [1] was 0.61 µM; in data set [2], 0.69 µM; in data set [3], 0.95 µM; in data set [4], 1.27 µM. The Selectivity Index in the data set listed under Homo sapiens came out at 2.1. This compound also displayed a half-life in data set [5] of 6.77 h.
As for `Nc1c(NC(=O)OC2CC2)ccc(NCc2ccc(C(F)(F)F)cc2F)c1F`, the EC2 amounted to 0.59 µM in data set [1], 0.47 µM in data set [2], 0.21 µM in data set [3] and 0.35 µM in data set [4]. For the same compound, the Selectivity Index in the data set listed under Homo sapiens is 0.6.
Turning to `Nc1c(NC(=O)OC2CC2)cc(F)c(NCc2ncc(C(F)(F)F)cc2F)c1F`, the EC2 in data set [1], in data set [2], in data set [3] and in data set [4] was over 10 µM in each case.
Take `CCOC(=O)Nc1ccc(NCc2ccc(C(F)(F)F)cn2)c(F)c1N`: the EC2 in data set [1] is 0.66 µM; in data set [2], 0.79 µM; in data set [3], 0.85 µM; in data set [4], 0.59 µM. The Selectivity Index in the data set listed under Homo sapiens is 0.9.
For `Nc1c(NC(=O)OC2CC2)ccc(NCc2ccc(C(F)(F)F)cn2)c1F`, in that order: 0.79 µM, 0.72 µM, 0.9 µM, 0.96 µM and 1.2.
`Nc1c(NC(=O)OC2CC2)ccc(NCc2ccc(C(F)(F)F)nc2)c1F`: the EC2 in data set [1] was determined as 0.71 µM; in data set [2], 0.69 µM; in data set [3], 1.13 µM; in data set [4], 1.36 µM. Besides, the Selectivity Index in the data set filed under Homo sapiens was 1.9.
For the compound `CCOC(=O)Nc1ccc(NCc2cccc(S(F)(F)(F)(F)F)c2)c(F)c1N`, the EC2 in data set [1] is 0.36 µM; in data set [2], 0.21 µM; in data set [3], 0.65 µM; in data set [4], 0.65 µM. Also, in the data set listed under Homo sapiens, the Selectivity Index worked out at 1.8.
On to `Nc1c(NC(=O)OC2CC2)cc(F)c(NCc2ccc(C(F)(F)F)cc2F)c1F`, for which the EC2 in data set [1] was 0.93 µM; in data set [2], over 10 µM; in data set [3] it was over 10 µM; in data set [4], over 10 µM. In addition, the Selectivity Index in the data set filed under Homo sapiens was over 10. Also, in data set [5], the half-life is 1.27 h.
For the compound `CCOC(=O)Nc1ccc(NCc2ccc(C(F)(F)F)c(C#N)n2)c(F)c1N`, the EC2 was 1.6 µM in data set [1], 1.3 µM in data set [2], 2.17 µM in data set [3] and 2.33 µM in data set [4]. The Selectivity Index in the data set listed under Homo sapiens worked out at 1.5.
For the compound `CCOC(=O)Nc1ccc(NCc2ccc(F)cc2)c(F)c1N`, the EC50 in data set [6] was determined as 600 nM.
For `Nc1c(F)c(NCc2ccc(C(F)(F)F)cc2F)cc(F)c1NC(=O)OC1CC1`, the EC2 was 1.47 µM in data set [1], over 10 µM in data set [2], 0.55 µM in data set [3] and over 10 µM in data set [4]. Besides, in the data set filed under Homo sapiens, the Selectivity Index was over 7.
On to `CCOC(=O)Nc1ccc(NCc2ccc(F)cc2)cc1N` [EZOGABINE], for which the EC2 in data set [1] amounted to 0.33 µM; in data set [2] it was 0.34 µM. This compound also showed a half-life in data set [5] of 16.2 h.
`Nc1c(F)c(NCc2ccc(C(F)(F)F)cc2F)c(F)c(F)c1NC(=O)OC1CC1`: the EC2 in data set [1], in data set [2], in data set [3] and in data set [4] was over 10 µM throughout.
For the compound `Nc1c(F)c(NCc2ncc(C(F)(F)F)cc2F)cc(F)c1NC(=O)OC1CC1`, the EC2 in data set [1] is 1 µM; in data set [2], over 10 µM; in data set [3], over 10 µM; in data set [4] it was over 10 µM. Moreover, in the data set filed under Homo sapiens, the Selectivity Index is over 10.
Regarding `Nc1c(NC(=O)OC2CC2)ccc(NCc2ccc(C(F)(F)F)cc2)c1F`, the EC2 in data set [1] amounted to 0.11 µM; in data set [2] it was 0.23 µM; in data set [3], 0.38 µM; in data set [4] it was 0.28 µM. Also, the Selectivity Index in the data set filed under Homo sapiens was found to be 2.5.
Regarding `CCOC(=O)Nc1cc(C(F)(F)F)c(NCc2ccc(C(F)(F)F)cc2)c(F)c1N`, the EC2 in data set [1], in data set [2], in data set [3] and in data set [4] was over 10 µM in each case.
In the case of `CCOC(=O)Nc1ccc(NCc2ccc(F)cc2)nc1N`, the EC2 in data set [1] amounted to 2 µM; in data set [2], 1.58 µM; in data set [3], 5.62 µM; in data set [4], 3.5 µM. Besides, the Selectivity Index in the data set listed under Homo sapiens came to 1.8.
Consider `CCOC(=O)Nc1ccc(NCc2ccc(C(F)(F)F)cc2)c(F)c1N`, for which the EC2 turned out to be 0.26 µM in data set [1], 0.29 µM in data set [2], 0.1 µM in data set [3] and 0.09 µM in data set [4]. The Selectivity Index in the data set listed under Homo sapiens came out at 0.3. In data set [5], this compound returned a half-life of 5.73 h.
In the case of `CCOC(=O)Nc1cc(F)c(NCc2ccc(C(F)(F)F)cc2)cc1N`, the EC2 is 1.26 µM in data set [1], over 10 µM in data set [2], 4.65 µM in data set [3] and over 10 µM in data set [4]. Besides, the Selectivity Index in the data set listed under Homo sapiens is over 7.
For `CCOC(=O)Nc1ccc(NCc2cccc(C(F)(F)F)c2)c(F)c1N`, the EC2 in data set [1] is 0.14 µM; in data set [2] it was 0.2 µM; in data set [3], 0.4 µM; in data set [4] it was 0.66 µM. Further, in the data set listed under Homo sapiens, the Selectivity Index came out at 4.7.
